Laboratory results taken from PubChem BioAssay AID623886 (Johns Hopkins Ion Channel Center, 2012).
Active and inactive are the calls of the source.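 How the source made its calls: active means peak inhibition of the KCNQ2 potassium channel above 30% at some tested dose, plus a fitted dose response curve; inactive means no inhibition at any dose, or no curve.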

Target: Potassium voltage-gated channel subfamily KQT member 2 (Rattus norvegicus) (UniProt O88943)
Assay: block of rat KCNQ2 potassium channel – cell-based, FluxOR thallium flux, concentration-response, selectivity assay for KCNK9 inhibitor project, SAR follow-up (AID 623886)
Conditions: KCNQ2 cell line, FluxOR thallium flux fluorescence; series mostly up to 30 µM; thallium flux ratio, lower = inhibition: at the top concentration
Method in brief: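 Assay system: CHO cells expressing KCNQ2 potassium channel / Also added: K2SO4/Tl2SO4 stimulus (5x stock 25 mM, 7 mM) / Schedule: FluxOR dye loading 90 min, compound pre-exposure 20 min, both room temperature / Detection: kinetic thallium-sensitive dye fluorescence / Measure: fluorescence range-to-baseline ratio / Benchmarks: XE-991 full block / Replication: duplicate or more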

Potassium voltage-gated channel subfamily KQT member 2 (Rattus norvegicus), sequence (O88943 whole entry, looked up): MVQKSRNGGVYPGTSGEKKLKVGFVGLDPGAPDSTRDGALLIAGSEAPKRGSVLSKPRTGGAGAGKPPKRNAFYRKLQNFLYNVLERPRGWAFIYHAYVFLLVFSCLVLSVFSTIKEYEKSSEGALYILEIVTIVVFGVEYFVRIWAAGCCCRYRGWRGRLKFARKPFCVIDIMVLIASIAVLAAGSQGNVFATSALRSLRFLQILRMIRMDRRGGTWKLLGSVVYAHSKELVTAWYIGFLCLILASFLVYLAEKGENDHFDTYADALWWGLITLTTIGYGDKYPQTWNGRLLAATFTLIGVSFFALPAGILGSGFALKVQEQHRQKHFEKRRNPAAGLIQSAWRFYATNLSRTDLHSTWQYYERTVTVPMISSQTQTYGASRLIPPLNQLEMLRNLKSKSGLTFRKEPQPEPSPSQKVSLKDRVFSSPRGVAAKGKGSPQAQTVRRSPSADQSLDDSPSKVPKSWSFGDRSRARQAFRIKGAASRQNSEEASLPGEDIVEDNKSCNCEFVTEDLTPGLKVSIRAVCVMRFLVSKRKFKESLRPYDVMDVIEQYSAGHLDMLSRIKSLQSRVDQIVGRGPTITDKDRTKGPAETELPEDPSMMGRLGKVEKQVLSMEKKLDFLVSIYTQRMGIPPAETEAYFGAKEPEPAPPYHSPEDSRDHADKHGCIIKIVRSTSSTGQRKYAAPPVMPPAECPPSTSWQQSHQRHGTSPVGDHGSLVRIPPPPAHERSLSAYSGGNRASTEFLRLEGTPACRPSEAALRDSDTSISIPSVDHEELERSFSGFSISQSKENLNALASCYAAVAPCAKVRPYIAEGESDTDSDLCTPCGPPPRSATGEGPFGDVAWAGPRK

Thallium flux ratio, lower = inhibition, inactive:
Cc1cccc(C(=O)Nc2ccccc2C(=O)Nc2ccccc2)c1 0.171
Cc1cccc(NC(=O)c2ccccc2NC(=O)c2ccccc2)c1 0.206
Cc1cccc(C(=O)Nc2cccc(C(=O)Nc3ccccc3)c2)c1 0.18
Cc1cccc(NC(=O)c2cccc(NC(=O)c3ccccc3)c2)c1 0.187
Cc1cccc(C(=O)Nc2ccc(C(=O)Nc3ccccc3)cc2)c1 0.198
